Test results as given in ChEMBL document CHEMBL1131239, “Orally active benzamide antipsychotic agents with affinity for dopamine D2, serotonin 5-HT1A, and adrenergic alpha1 receptors” (J Med Chem, 1998).

What was measured:
Rattus norvegicus [1] = test: compound was tested for antipsychotic activity by conditioned avoidance response(CAR) assay in rats with a pretreatment period of 30 min upon intra peritoneal administration at a concentration of 1 mg/kg.; type: functional
Outline: (§1)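 Trained rats (N = 4) were run in 1-h sessions on two consecutive days, with the experimenter blind to drug and dose. Fed rats had food and water until placed in the test chambers. Fasted rats had no food overnight before the experiment.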

Rattus norvegicus [2] = test: compound was tested for antipsychotic activity by conditioned avoidance response(CAR) assay in rats with a pretreatment period of 30 min upon intra peritoneal administration at a concentration of 15 mg/kg.; type: functional
Rattus norvegicus [3] = test: Percent catalepsy in male Spargue-Dawley rat at pretreatment time 60 mins and when administered ip at dose 50 mg/kg; type: functional; conditions: route intraperitoneal
Outline: (§2)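 Catalepsy in rats, groups of five per drug treatment, scored blind to drug and dose. Each session included a saline or vehicle negative control and a haloperidol 2 mg/kg positive control. Deaths during the experiment were recorded in the catalepsy column as number dead out of five.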

Rattus norvegicus [4] = test: Percent catalepsy in male Spargue-Dawley rat at pretreatment time 240 mins and when administered ip at dose 50 mg/kg; type: functional; conditions: route intraperitoneal; outline: as §2
Rattus norvegicus [5] = test: compound was tested for antipsychotic activity by conditioned avoidance response(CAR) assay in rats with a pretreatment period of 30 min upon intra peritoneal administration at a concentration of 5 mg/kg.; type: functional
Outline: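 Rat conditioned avoidance test modified from Martin et al. Trained rats (N = 4) were run in 1-h sessions on two consecutive days. Fed animals had food and water until placed in the test chambers. Dosing was ip with 30 min pretreatment, and activity was expressed as percent inhibition at the stated dose.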

[6] = target: T1, Adrenergic receptor alpha-1 (Rattus norvegicus, UniProt P15823+P23944+P43140); test: Binding affinity against Alpha-1 adrenergic receptor from rat cerebral cortex; type: tissue-based
T1 sequence (P15823 whole entry): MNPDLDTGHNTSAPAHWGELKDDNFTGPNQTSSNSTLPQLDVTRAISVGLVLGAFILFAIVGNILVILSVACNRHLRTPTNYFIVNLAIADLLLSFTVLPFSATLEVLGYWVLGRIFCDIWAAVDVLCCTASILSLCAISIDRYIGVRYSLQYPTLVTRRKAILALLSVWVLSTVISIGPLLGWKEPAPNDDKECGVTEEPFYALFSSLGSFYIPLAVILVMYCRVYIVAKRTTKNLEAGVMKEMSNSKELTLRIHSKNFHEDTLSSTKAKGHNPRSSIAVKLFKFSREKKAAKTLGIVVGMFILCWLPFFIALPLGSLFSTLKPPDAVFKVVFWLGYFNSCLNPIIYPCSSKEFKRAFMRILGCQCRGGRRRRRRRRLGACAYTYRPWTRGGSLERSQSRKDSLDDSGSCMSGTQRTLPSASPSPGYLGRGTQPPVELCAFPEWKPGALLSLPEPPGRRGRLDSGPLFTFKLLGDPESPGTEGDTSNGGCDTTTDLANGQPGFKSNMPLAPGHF
T1 sequence (P23944 whole entry): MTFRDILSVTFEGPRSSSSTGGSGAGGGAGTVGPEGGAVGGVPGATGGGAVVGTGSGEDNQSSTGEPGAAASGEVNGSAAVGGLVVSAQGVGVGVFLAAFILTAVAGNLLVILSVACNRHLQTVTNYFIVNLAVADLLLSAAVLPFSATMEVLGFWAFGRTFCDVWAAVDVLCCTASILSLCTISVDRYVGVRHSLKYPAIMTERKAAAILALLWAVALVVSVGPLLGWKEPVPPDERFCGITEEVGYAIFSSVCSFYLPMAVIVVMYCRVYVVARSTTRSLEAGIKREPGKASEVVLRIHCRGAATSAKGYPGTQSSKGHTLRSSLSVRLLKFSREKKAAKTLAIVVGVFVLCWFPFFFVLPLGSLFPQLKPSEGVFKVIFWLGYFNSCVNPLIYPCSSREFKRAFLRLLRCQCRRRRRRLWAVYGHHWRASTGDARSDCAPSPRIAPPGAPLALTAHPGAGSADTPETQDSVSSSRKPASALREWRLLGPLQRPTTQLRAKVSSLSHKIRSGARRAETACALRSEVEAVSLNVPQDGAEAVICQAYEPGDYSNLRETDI
T1 sequence (P43140 whole entry): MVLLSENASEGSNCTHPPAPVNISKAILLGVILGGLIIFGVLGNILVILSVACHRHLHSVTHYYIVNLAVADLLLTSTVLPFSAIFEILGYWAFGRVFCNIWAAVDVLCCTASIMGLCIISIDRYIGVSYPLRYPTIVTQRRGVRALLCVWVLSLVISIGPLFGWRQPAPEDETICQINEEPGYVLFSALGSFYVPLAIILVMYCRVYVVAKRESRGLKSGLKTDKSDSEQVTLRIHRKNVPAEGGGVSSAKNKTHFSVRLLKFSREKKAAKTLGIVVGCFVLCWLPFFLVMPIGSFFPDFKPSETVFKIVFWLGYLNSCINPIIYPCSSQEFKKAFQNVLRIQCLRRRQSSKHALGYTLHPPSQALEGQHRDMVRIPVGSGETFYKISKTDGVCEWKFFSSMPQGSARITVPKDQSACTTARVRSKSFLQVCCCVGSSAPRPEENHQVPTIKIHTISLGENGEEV

Rattus norvegicus [7] = test: compound was tested for antipsychotic activity by conditioned avoidance response(CAR) assay in rats with a pretreatment period of 240 min upon peroral administration at a concentration of 20 mg/kg.; type: functional; conditions: route oral; outline: as §1
Rattus norvegicus [8] = test: compound was tested for antipsychotic activity by conditioned avoidance response(CAR) assay in rats with a pretreatment period of 60 min upon peroral administration at a concentration of 20 mg/kg.; type: functional; conditions: route oral
Rattus norvegicus [9] = test: compound was tested for antipsychotic activity by conditioned avoidance response(CAR) assay in rats with a pretreatment period of 240 min upon intra peritoneal administration at a concentration of 2.5 mg/kg.; type: functional; outline: as §1
[10] = target: T2, 5-hydroxytryptamine receptor 1A (Rattus norvegicus, UniProt P19327); test: Compound was evaluated for its binding affinity against 5-hydroxytryptamine 1A receptor from rat cerebral cortex; type: tissue-based
T2 sequence (P19327 whole entry): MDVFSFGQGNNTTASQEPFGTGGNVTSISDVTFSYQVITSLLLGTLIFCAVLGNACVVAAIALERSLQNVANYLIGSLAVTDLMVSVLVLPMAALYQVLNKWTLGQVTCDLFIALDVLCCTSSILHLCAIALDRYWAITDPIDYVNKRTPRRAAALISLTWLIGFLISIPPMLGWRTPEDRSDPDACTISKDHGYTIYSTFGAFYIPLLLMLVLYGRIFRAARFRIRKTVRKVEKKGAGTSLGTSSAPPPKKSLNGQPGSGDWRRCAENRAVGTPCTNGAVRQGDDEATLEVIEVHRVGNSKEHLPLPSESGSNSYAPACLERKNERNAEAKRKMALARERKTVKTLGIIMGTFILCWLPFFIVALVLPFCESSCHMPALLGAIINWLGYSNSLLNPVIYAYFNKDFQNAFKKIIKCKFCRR

Rattus norvegicus [11] = test: compound was tested for antipsychotic activity by conditioned avoidance response(CAR) assay in rats with a pretreatment period of 30 min upon intra peritoneal administration at a concentration of 2.5 mg/kg.; type: functional; outline: as §1

With `CCN(CC)C(=O)c1cccc(CN2CCN(c3ccccc3OC(C)C)CC2)c1` the inhibition in vivo at 1 mg/kg (Rattus norvegicus [1]) was -65.1%, the inhibition in vivo at 15 mg/kg (Rattus norvegicus [2]) was -94.5% and the Catalepsy (Rattus norvegicus [3]) was 76.9%. For the same compound, the Catalepsy (Rattus norvegicus [4]) was 36.8%, the inhibition in vivo at 5 mg/kg (Rattus norvegicus [5]) was -96.2% and the Ki [6] was 4.4 nM. It also gave an inhibition in vivo at 20 mg/kg (Rattus norvegicus [7]) of -44.6%, an inhibition in vivo at 20 mg/kg (Rattus norvegicus [8]) of -93.4% and an inhibition in vivo at 2.5 mg/kg (Rattus norvegicus [9]) of -44.4%. For the same compound, the Ki [10] was 2.1 nM and the inhibition in vivo at 2.5 mg/kg (Rattus norvegicus [11]) was -60%.
